Test results reported in ChEMBL document CHEMBL4477233, “Discovery of novel TAOK2 inhibitor scaffolds from high-throughput screening” (Bioorg Med Chem Lett, 2016).
Activity calls are given as the source filed them. The rule behind the calls is not given here.

Assays:
[1] = target: T1, Serine/threonine-protein kinase TAO2 (Homo sapiens) (UniProt Q9UL54); test: Inhibition of TAOK2 in human U2OS cells assessed as inhibition of cellular autophagy measured as GFP-LC3 accumulation at 50 uM after 24 hrs by flow cytometric analysis; assay type: cell-based
T1 sequence (whole entry): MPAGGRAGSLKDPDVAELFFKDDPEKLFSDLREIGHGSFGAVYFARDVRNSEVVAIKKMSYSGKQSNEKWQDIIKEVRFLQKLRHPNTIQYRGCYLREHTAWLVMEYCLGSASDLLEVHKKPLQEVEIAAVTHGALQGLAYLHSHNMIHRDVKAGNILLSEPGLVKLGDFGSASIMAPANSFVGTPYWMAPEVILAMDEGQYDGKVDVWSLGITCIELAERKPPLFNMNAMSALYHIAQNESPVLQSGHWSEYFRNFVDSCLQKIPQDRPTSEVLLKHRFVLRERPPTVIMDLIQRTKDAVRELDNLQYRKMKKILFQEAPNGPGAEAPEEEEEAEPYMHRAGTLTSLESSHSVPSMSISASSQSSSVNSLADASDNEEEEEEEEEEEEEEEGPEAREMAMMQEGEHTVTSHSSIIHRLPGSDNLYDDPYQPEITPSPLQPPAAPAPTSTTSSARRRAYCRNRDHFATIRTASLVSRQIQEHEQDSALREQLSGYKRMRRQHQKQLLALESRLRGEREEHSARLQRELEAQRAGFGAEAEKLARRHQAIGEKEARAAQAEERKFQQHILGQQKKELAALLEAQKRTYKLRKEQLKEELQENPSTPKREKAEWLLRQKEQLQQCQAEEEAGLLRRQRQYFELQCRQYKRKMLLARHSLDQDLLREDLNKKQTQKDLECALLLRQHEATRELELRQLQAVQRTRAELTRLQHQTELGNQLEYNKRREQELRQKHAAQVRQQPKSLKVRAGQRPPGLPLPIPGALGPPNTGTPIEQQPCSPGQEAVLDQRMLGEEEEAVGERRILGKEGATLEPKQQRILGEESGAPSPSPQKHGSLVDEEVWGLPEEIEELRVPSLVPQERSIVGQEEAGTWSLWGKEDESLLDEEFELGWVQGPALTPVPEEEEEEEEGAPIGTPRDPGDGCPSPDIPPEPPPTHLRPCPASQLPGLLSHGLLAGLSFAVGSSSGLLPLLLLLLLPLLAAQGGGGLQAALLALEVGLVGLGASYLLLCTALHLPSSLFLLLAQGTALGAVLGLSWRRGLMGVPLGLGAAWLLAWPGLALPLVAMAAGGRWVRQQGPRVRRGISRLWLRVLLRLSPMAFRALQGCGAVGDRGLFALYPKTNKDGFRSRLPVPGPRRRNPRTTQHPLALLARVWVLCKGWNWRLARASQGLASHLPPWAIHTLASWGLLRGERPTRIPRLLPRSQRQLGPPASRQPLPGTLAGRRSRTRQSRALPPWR
Method in brief: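 U2OS cells stably expressing GFP–LC3 were exposed to compound at 50 µM in the medium for 24 h. GFP fluorescence was read by flow cytometry. The median value from 20,000 cells per condition was normalized to DMSO vehicle within each experiment. Data are mean + SD of >2 independent experiments, compared with vehicle by unpaired t test.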

[2] = target: T2, Serine/threonine-protein kinase TAO2 (Rattus norvegicus, UniProt Q9JLS3); test: Inhibition of rat TAOK2 (1 to 320 residues) expressed in Baculovirus/insect cell expression system assessed as remaining activity using MBP as substrate and [32P]ATP measured after 10 mins by Kinase-Glo assay
T2 sequence (Q9JLS3 whole entry): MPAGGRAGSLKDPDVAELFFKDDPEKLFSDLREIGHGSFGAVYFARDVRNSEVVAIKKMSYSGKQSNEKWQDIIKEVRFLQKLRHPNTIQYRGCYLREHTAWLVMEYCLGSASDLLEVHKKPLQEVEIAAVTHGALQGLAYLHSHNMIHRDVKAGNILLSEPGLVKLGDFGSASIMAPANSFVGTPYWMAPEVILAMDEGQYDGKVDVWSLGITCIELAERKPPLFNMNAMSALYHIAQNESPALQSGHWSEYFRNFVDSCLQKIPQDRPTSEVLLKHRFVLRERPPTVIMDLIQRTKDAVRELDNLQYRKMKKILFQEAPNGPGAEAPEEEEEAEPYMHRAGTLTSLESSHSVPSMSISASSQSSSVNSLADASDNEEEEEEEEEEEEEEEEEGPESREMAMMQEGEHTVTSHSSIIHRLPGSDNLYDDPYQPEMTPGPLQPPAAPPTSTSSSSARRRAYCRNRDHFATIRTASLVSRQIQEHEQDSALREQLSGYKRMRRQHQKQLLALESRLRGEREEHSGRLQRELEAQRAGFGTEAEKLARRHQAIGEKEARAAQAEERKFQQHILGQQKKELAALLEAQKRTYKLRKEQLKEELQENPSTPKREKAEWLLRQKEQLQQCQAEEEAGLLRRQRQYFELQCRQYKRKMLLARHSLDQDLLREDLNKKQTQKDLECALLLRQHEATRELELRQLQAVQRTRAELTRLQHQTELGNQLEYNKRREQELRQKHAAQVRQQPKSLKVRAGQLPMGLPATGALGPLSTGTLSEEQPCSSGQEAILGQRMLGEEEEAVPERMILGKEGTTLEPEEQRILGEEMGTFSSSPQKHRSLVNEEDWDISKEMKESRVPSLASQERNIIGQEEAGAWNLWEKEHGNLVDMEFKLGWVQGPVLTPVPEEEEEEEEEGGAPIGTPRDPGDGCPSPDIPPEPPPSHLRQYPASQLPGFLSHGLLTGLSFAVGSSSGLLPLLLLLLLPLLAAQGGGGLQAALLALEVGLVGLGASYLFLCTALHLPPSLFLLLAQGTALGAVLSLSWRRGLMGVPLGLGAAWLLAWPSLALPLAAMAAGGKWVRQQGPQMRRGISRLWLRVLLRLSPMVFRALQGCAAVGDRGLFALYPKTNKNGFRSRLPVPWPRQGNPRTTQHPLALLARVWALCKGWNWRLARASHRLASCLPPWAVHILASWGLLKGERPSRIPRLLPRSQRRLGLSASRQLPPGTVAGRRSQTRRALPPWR

[3] = target: MAP kinase p38 (Homo sapiens) (UniProt O15264+Q15759+Q16539+P53778); test: Binding affinity to p38 (unknown origin) assessed as change in melting temperature at 1 uM by SYPRO orange dye-based DSF analysis; assay type: protein assay
Method in brief: (§1)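 Differential scanning fluorimetry: each compound's melting-temperature shift (ΔTm, °C) was measured on the kinase protein. Compounds giving a TAOK2 ΔTm above 0.5 °C were also run against p38 and ASK1. Selectivity (ΔΔTm) was taken as the TAOK2 ΔTm minus the p38 or ASK1 ΔTm.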

[4] = target: T3, Serine/threonine-protein kinase TAO2 (Rattus norvegicus) (UniProt Q9JLS3); test: Binding affinity to rat TAOK2 (1 to 320 residues) expressed in Baculovirus/insect cell expression system assessed as change in melting temperature at 1 uM by SYPRO orange dye-based DSF analysis; method in brief: as §1
T3 sequence (whole entry): T2 sequence (Q9JLS3 whole entry)

| Structure (SMILES) | inhibition [1] | IC50 [2] | ΔTm [3] | ΔTm [4] |
| --- | --- | --- | --- | --- |
| Cc1ccc(NCCCC(=O)N/N=C/c2cc(Br)cc(Br)c2O)cc1 | Active | 6 µM | 1.3 °C | 1.6 °C |
| CS(=O)(=O)c1ccc2nc(NC(=O)CCCOc3ccc(Cl)cc3)sc2c1 | Active |  | 2 °C | 1.3 °C |
| CCC(=O)Nc1nc(C)c(-c2csc(Nc3cc(OC)ccc3OC)n2)s1 | Active |  | 2.8 °C | 3 °C |
| Cc1ccc(C(=O)CSc2nnc(-c3ccncc3)[nH]2)c(C)c1 | Active | 5 µM | 0 °C | 0.7 °C |

Other lines, results leading:

| inhibition [1] | IC50 [2] | ΔTm [3] | ΔTm [4] | Structure (SMILES) |
| --- | --- | --- | --- | --- |
| Active | 2 µM | 2.2 °C | 1.6 °C | O=C(NCC1COc2ccccc2O1)c1ccc(NC(=O)c2ccco2)cc1 (stereo not given) |
| Active | 3 µM | 2 °C | 1.2 °C | c1cc2[nH]c3c(c2c2nonc12)CCCC3 |
| Active | 3 µM | 1.5 °C | 2.2 °C | O=C(O)c1cc(-c2ccc(-c3ccccc3[N+](=O)[O-])o2)nc2ccc3ccccc3c12 |
| Active | 1.3 to 1.4 µM | 2 °C | 2 °C | CCOCCCn1c(=S)[nH]c2cc(C(=O)NCC3COc4ccccc4O3)ccc2c1=O (stereo not given) |
